Where a SMILES comes first, the peptide text is derived from it.
Legend:
SK-MEL-2 = assay: Antitumor activity against human SK-MEL-2 cell line; type: functional, cell-based
MKN-45 = assay: Antitumor activity against human MKN45 cell line; type: functional, cell-based
SK-OV-3 = assay: Antitumor activity against human SKOV3 cell line; type: functional, cell-based
MCF7 = assay: Antitumor activity against human MCF7 cell line; type: functional, cell-based
A549 = assay: Antitumor activity against human A549 cell line
A498 = assay: Antitumor activity against human A498 cell line
HCT-116 = assay: Antitumor activity against human HCT116 cell line; type: functional, cell-based
NCI-H630 = assay: Antitumor activity against human NCI-H630 cell line; type: functional, cell-based
PC-3 = assay: Antitumor activity against human PC3 cell line; type: functional, cell-based
RBCs [1] = assay: Hemolytic activity against human red blood cells at 100 ug/ml; type: functional, Erythrocyte
Summary of the method: (§1)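 Human erythrocytes exposed to peptide. Hemolysis expressed as % relative to lysis by 0.2% Triton X-100.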

RBCs [2] = assay: Hemolytic activity against human red blood cells at 200 ug/ml; type: functional, Erythrocyte; summary of the method: as §1
RBCs [3] = assay: Hemolytic activity against human red blood cells at 300 ug/ml; type: functional, Erythrocyte; summary of the method: as §1
RBCs [4] = assay: Hemolytic activity against human red blood cells at 400 ug/ml; type: functional, Erythrocyte; summary of the method: as §1
MCF10 = assay: Antitumor activity against human MCF10a cell line

| Molecule | IC90 (SK-MEL-2) | IC50 (MKN-45) | IC90 (MKN-45) | IC50 (SK-OV-3) | IC90 (SK-OV-3) | IC50 (MCF7) | IC50 (A549) | IC90 (A549) | IC50 (A498) | IC50 (HCT-116) | IC90 (HCT-116) | IC50 (NCI-H630) | IC90 (NCI-H630) | IC50 (PC-3) | IC90 (PC-3) | Activity (RBCs [1]) | IC90 (MCF7; read-out: IC90) | Activity (RBCs [2]) | Activity (RBCs [3]) | Activity (RBCs [4]) | also measured |
| --- | --- | --- | --- | --- | --- | --- | --- | --- | --- | --- | --- | --- | --- | --- | --- | --- | --- | --- | --- | --- | --- |
| CC[C@H](C)[C@H](NC(=O)[C@H](C)NC(=O)[C@H](CS)NC(=O)[C@H](CCCCN)NC(=O)[C@@H](NC(=O)[C@H](CO)NC(=O)[C@@H]1CCCN1C(=O)[C@H](CC(C)C)NC(=O)[C@@H](NC(=O)[C@H](CCCCN)NC(=O)[C@H](CO)NC(=O)[C@H](C)NC(=O)[C@@H](NC(=O)[C@H](CCCCN)NC(=O)[C@H](Cc1ccccc1)NC(=O)[C@H](CC(C)C)NC(=O)[C@H](C)NC(=O)CNC(=O)[C@H](CC(C)C)NC(=O)[C@@H](N)Cc1ccccc1)C(C)C)C(C)C)C(C)C)C(=O)N[C@H](C(=O)N[C@@H](CCCCN)C(=O)N[C@@H](CCCCN)C(=O)N[C@@H](CS)C(=O)O)[C@@H](C)O (H-FLGALFKVASKVLPSVKCAITKKC-OH) | 18.2 µM | 13.7 µM | 24 µM | 15 µM | 23.4 µM | 72 µM | 57.1 µM | 89.1 µM | 54.1 µM | 44.4 µM | 89.1 µM | 16.4 µM | 25.1 µM | 17.1 µM | 22.9 µM | 6.8% |  |  |  |  | IC50 (SK-MEL-2): 18.6 µM; IC90 (MCF7): 93.3 µM |
| CC(=O)O[C@H]1C(=O)[C@@]2(C)[C@H]([C@H](OC(=O)c3ccccc3)[C@]3(O)C[C@H](OC(=O)[C@H](O)[C@@H](NC(=O)c4ccccc4)c4ccccc4)C(C)=C1C3(C)C)[C@]1(OC(C)=O)CO[C@@H]1C[C@@H]2O [PACLITAXEL] | 0.037 µM |  | 0.204 µM | 0.005 µM | 0.071 µM |  |  | 0.041 µM |  |  | 0.008 µM |  | 0.372 µM |  | 0.832 µM |  | 0.015 µM |  |  |  | IC90 (A498): 0.229 µM |
| H-FLGALFKVASK-OH |  |  |  |  |  |  |  |  |  |  |  |  |  |  |  | 6.06% |  | 6.06% | 6.06% | 6.21% |  |
| H-FLGALFKVASKVL-OH |  |  |  |  |  |  |  |  |  |  |  |  |  |  |  | 25.8% |  |  |  |  |  |
| H-FLGALFKWASK-OH |  | 113 µM | 151 µM | 119 µM | 166 µM | 157 µM | 330 µM |  | 169 µM | 114 µM | 170 µM | 102 µM | 117 µM | 137 µM | 195 µM | 6.21% | 229 µM | 6.36% | 6.36% | 6.67% | IC50 (MCF10): 343 µM |
| H-FLGWLFKVASK-OH | 46.8 µM | 63.8 µM | 85.1 µM | 71.1 µM | 89.1 µM | 59.6 µM | 82 µM | 102 µM | 56.5 µM | 23.5 µM | 56.2 µM | 58.6 µM | 81.3 µM | 95.5 µM | 112 µM | 6.52% | 110 µM | 6.82% | 7.12% | 9.24% | IC50 (SK-MEL-2): 23.5 µM; IC90 (A498): 83.2 µM; IC50 (MCF10): 240 µM |

Reference: ChEMBL document CHEMBL1146866, “Structural determinants for the membrane interaction of novel bioactive undecapeptides derived from gaegurin 5” (J Med Chem, 2006)
